Data taken from ChEMBL document CHEMBL1806447, “Semi-synthesis and antitumor activity of 6-isomers of 5, 8-O-dimethyl acylshikonin derivatives” (Eur J Med Chem, 2011).

Tests used:
HCT-15 = assay: Antitumor activity against human HCT15 cells after 24 hrs by MTT assay; assay type: functional, cell-based; details: HCT-15, 24 h
How it was run: (§1)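 Seeded at 5.0 × 10⁴ cells/mL and cultured 24 h, then exposed 24 h to serial dilutions made from a DMSO solution. MTT (5 mg/mL) added for 4 h, formazan dissolved in DMSO, A570 read. IC50 taken by linear regression of concentration-response curves; mean of at least three independent experiments.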

CNE = assay: Antitumor activity against human CNE cells after 24 hrs by MTT assay; assay type: functional, cell-based; how it was run: as §1
MDA-MB-231 = assay: Antitumor activity against human MDA-MB-231 cells after 24 hrs by MTT assay; assay type: functional, cell-based; details: MDA-MB-231, 24 h; how it was run: as §1
L929 = assay: Cytotoxicity against mouse L929 cells after 24 hrs by MTT assay; assay type: cell-based; details: L929, 24 h; how it was run: as §1
MCF7 = assay: Antitumor activity against human MCF7 cells after 24 hrs by MTT assay; assay type: functional, cell-based; details: MCF7, 24 h; how it was run: as §1
[1] = Cytotoxicity against human HSF cells after 24 hrs by MTT assay; assay type: cell-based; how it was run: as §1
K562 = assay: Antitumor activity against human K562 cells after 24 hrs by MTT assay; assay type: functional, cell-based; details: K562, 24 h; how it was run: as §1
Mus musculus = assay: Toxicity in KM mouse harboring mouse S180 cells xenograft assessed as body weight change at 25 mg/kg, ip administered qd for 9 days measured on 10th day (reference value: +39.1%); assay type: organism-based, CCRF S-180; parameters: dose 25 mg/kg, route intraperitoneal; details: in vivo, 216 h
How it was run: (§2)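 S-180 sarcoma cells (2 × 10⁶ in 0.2 ml saline) injected subcutaneously at the femur of male SPF KM mice, seven weeks old, 18–22 g; groups of 10. Dosing began 24 h later, i.p. once daily for 9 days, in 0.5% DMSO/1% Tween 80 diluted with saline; controls received vehicle. Body weight followed; tumors excised and weighed on day 10. Inhibition = (control − treated mean tumor weight)/control × 100%.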

CCRF S-180 [2] = assay: Antitumor activity against mouse S180 cells xenografted in KM mouse assessed as decrease in tumor weight at 25 mg/kg, ip administered qd for 9 days measured on 10th day (reference value: 2.07+/- 0.42g); assay type: functional; details: route intraperitoneal; how it was run: as §2
CCRF S-180 [3] = assay: Antitumor activity against mouse S180 cells xenografted in KM mouse assessed as tumor weight inhibition rate at 25 mg/kg, ip administered qd for 9 days measured on 10th day; assay type: functional; details: CCRF S-180, ip, 216 h, route intraperitoneal; how it was run: as §2

| SMILES | IC50 (MDA-MB-231) [µM] | IC50 (MCF7) [µM] | IC50 [1] [µM] | further results |
| --- | --- | --- | --- | --- |
| COc1ccc(OC)c2c1C(=O)C=C([C@@H](CC=C(C)C)OC(C)=O)C2=O | 7.2 | – | – | IC50 (HCT-15): 29.6 µM; IC50 (CNE): 23.1 µM; IC50 (L929): > 100 µM |
| CCC(=O)O[C@H](CC=C(C)C)c1cc(OC)c2c(c1OC)C(=O)C=CC2=O | 2.5 | 6.2 | 78.6 | – |
| COc1cc([C@@H](CC=C(C)C)OC(=O)CCc2ccccc2)c(OC)c2c1C(=O)C=CC2=O | 3.7 | 5.9 | > 100 | – |
| COc1cc([C@@H](CC=C(C)C)OC(=O)C2CCOC2)c(OC)c2c1C(=O)C=CC2=O (stereo partly specified) | 0.2 | 1.1 | 69.4 | – |
| COc1cc([C@@H](CC=C(C)C)OC(=O)C2CCCO2)c(OC)c2c1C(=O)C=CC2=O (stereo partly specified) | 0.6 | 2.5 | > 100 | IC50 (K562): 11.2 µM; IC50 (HCT-15): 18.6 µM; IC50 (CNE): 20.6 µM; IC50 (L929): > 100 µM |
| COc1cc([C@@H](CC=C(C)C)OC(=O)c2ccoc2)c(OC)c2c1C(=O)C=CC2=O | 0.4 | 1.3 | > 100 | – |
| COc1cc([C@@H](CC=C(C)C)OC(=O)c2ccc([N+](=O)[O-])cc2)c(OC)c2c1C(=O)C=CC2=O | 16.8 | 15.2 | > 100 | – |
| CCCC(=O)O[C@H](CC=C(C)C)c1cc(OC)c2c(c1OC)C(=O)C=CC2=O | 4.3 | 5.1 | 86.3 | – |
| COc1cc([C@@H](CC=C(C)C)OC(C)=O)c(OC)c2c1C(=O)C=CC2=O | 3.4 | 4.9 | > 100 | IC50 (K562): 15.3 µM; IC50 (HCT-15): 19.3 µM; IC50 (CNE): 58 µM; IC50 (L929): > 100 µM |
| COc1cc([C@@H](CC=C(C)C)OC(=O)c2ccco2)c(OC)c2c1C(=O)C=CC2=O | 1.3 | 2.7 | > 100 | – |
| COc1cc([C@@H](CC=C(C)C)OC(=O)c2cccnc2)c(OC)c2c1C(=O)C=CC2=O | 6 | 17.4 | 91.7 | – |
| COc1ccccc1C(=O)O[C@H](CC=C(C)C)c1cc(OC)c2c(c1OC)C(=O)C=CC2=O | 4.4 | 21.3 | > 100 | – |
| COc1ccc(/C=C/C(=O)O[C@H](CC=C(C)C)c2cc(OC)c3c(c2OC)C(=O)C=CC3=O)cc1OC | 5 | 7.7 | > 100 | – |
| COc1cc([C@@H](CC=C(C)C)OC(=O)C(C)C)c(OC)c2c1C(=O)C=CC2=O | 2.8 | 3.7 | 69.3 | – |
| COc1cc([C@@H](CC=C(C)C)OC(=O)c2ccncc2)c(OC)c2c1C(=O)C=CC2=O | 1.2 | 6.3 | > 100 | – |
| COc1cc([C@H](O)CC=C(C)C)c(OC)c2c1C(=O)C=CC2=O | 4.1 | 9.2 | 79.6 | – |
| COc1ccc(CC(=O)O[C@H](CC=C(C)C)c2cc(OC)c3c(c2OC)C(=O)C=CC3=O)cc1 | 2.3 | 5.5 | > 100 | – |
| COc1ccc(OC)c2c1C(=O)C=C([C@@H](CC=C(C)C)OC(=O)C1CCCO1)C2=O (stereo partly specified) | 2.1 | – | – | IC50 (HCT-15): 12.7 µM; IC50 (CNE): 16.5 µM; IC50 (L929): > 100 µM |
| O=c1[nH]cc(F)c(=O)[nH]1 [FLUOROURACIL] | – | – | – | Activity (Mus musculus): 34.7%; Activity (CCRF S-180 [2]): 1.11 g; inhibition in vivo at 25 mg/kg (CCRF S-180 [3]): 46.5% |
| CC(C)=CC[C@@H](O)C1=CC(=O)c2c(O)ccc(O)c2C1=O [SHIKONIN] | 6.6 | – | – | IC50 (HCT-15): 7.3 µM; IC50 (CNE): 0.7 µM; IC50 (L929): 3.2 µM |
| COc1cc([C@@H](CC=C(C)C)OC(=O)/C=C/c2ccccc2)c(OC)c2c1C(=O)C=CC2=O | 2.4 | 3.9 | > 100 | – |
| COc1ccc(C(=O)O[C@H](CC=C(C)C)c2cc(OC)c3c(c2OC)C(=O)C=CC3=O)cc1 | 1.4 | 8.3 | 88.3 | – |
| CCC(C)C(=O)O[C@H](CC=C(C)C)c1cc(OC)c2c(c1OC)C(=O)C=CC2=O (stereo partly specified) | 5.9 | 4.5 | 93.6 | – |
| COc1cc([C@@H](CC=C(C)C)OC(=O)c2ccccc2)c(OC)c2c1C(=O)C=CC2=O | 2.2 | 6.7 | > 100 | – |
| C/C=C/C(=O)O[C@H](CC=C(C)C)c1cc(OC)c2c(c1OC)C(=O)C=CC2=O | 1.5 | 3.3 | 74.9 | – |
